Results from ChEMBL document CHEMBL1138361, “4-acyl-1-(4-aminoalkoxyphenyl)-2-ketopiperazines as a novel class of non-brain-penetrant histamine H3 receptor antagonists” (J Med Chem, 2007).

Tests used:
[1] = Partition coefficient, log D at pH 7.4; format: physicochemical; conditions: octanol/water
Summary of the method: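 Compound in phosphate buffer was shaken with buffer-saturated octanol (3 × 50 inversions). Phases were separated by centrifugation at 300g for 15 min. Both phases were quantified by HPLC, and log D was calculated from peak areas normalized to injection volume.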

[2] = Tmax in CD Sprague-Dawley rat at 3.0 mg/kg, po; format: ADME, organism-based; design: dose 3 mg/kg, route oral; conditions: in vivo
Summary of the method: (§1)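 Single iv and oral doses given to male CD Sprague-Dawley rats (1 mg/kg iv, 3 mg/kg po) and male Beagle dogs (1 mg/kg iv, 2 mg/kg po). Vehicle was a DMSO-PEG 200-water (5:45:50) solution. Serial and terminal blood samples were taken at time points up to 7, 12 or 24 h postdose.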

[3] = Cmax in CD Sprague-Dawley rat at 3.0 mg/kg, po; format: ADME, organism-based; design: dose 3 mg/kg, route oral; conditions: in vivo; summary of the method: as §1
[4] = AUC in CD Sprague-Dawley rat at 3.0 mg/kg, po; format: ADME, organism-based; design: dose 3 mg/kg, route oral; conditions: plasma; summary of the method: as §1
[5] = Ratio of drug level in brain to blood in CD Sprague-Dawley rat at 1 mg/kg, iv after 5 mins; format: ADME, organism-based; design: dose 1 mg/kg, route intravenous; conditions: brain and blood
Summary of the method: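 Male CD Sprague-Dawley rats were dosed iv in DMSO-PEG 200-water (5:45:50). Blood and brain were collected 5 min postdose under terminal isoflurane anesthesia. Blood was protein-precipitated; brain was homogenized and extracted. Parent drug was quantified by LCMS/MS.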

[6] = Volume of distribution in CD Sprague-Dawley rat at 1.0 mg/kg, iv; format: ADME, organism-based; design: dose 1 mg/kg, route intravenous; conditions: in vivo; summary of the method: as §1
[7] = AUC in CD Sprague-Dawley rat at 1.0 mg/kg, iv; format: ADME, organism-based; design: dose 1 mg/kg, route intravenous; conditions: plasma; summary of the method: as §1
[8] = Half life in CD Sprague-Dawley rat at 1.0 mg/kg, iv; format: ADME, organism-based; design: dose 1 mg/kg, route intravenous; conditions: in vivo; summary of the method: as §1
[9] = Tmax in CD Sprague-Dawley rat at 1.0 mg/kg, iv; format: ADME, organism-based; design: dose 1 mg/kg, route intravenous; conditions: in vivo; summary of the method: as §1
[10] = Clearance in CD Sprague-Dawley rat at 1.0 mg/kg, iv; format: ADME, organism-based; design: dose 1 mg/kg, route intravenous; conditions: in vivo; summary of the method: as §1
[11] = Cmax in CD Sprague-Dawley rat at 1.0 mg/kg, iv; format: ADME, organism-based; design: dose 1 mg/kg, route intravenous; conditions: in vivo; summary of the method: as §1
[12] = AUC in CD Sprague-Dawley rat at 2.9 mg/kg, po; format: ADME, organism-based; design: dose 2.9 mg/kg, route oral; conditions: plasma
[13] = Tmax in CD Sprague-Dawley rat at 2.9 mg/kg, po; format: ADME, organism-based; design: dose 2.9 mg/kg, route oral; conditions: in vivo
[14] = Cmax in CD Sprague-Dawley rat at 2.9 mg/kg, po; format: ADME, organism-based; design: dose 2.9 mg/kg, route oral; conditions: in vivo
[15] = Oral bioavailability in CD Sprague-Dawley rat at 2.9 mg/kg, po; format: ADME, organism-based; conditions: in vivo

`CS(=O)(=O)c1cccc(C(=O)N2CCN(c3ccc(OCCCN4CCCCC4)cc3)C(=O)C2)c1` showed a logD [1] of -1.22.

With `O=C(c1cc(F)cc(F)c1)N1CCN(c2ccc(OCCCN3CCCCC3)cc2)C(=O)C1` the logD [1] was 0.2.

Molecule `O=C(c1ccc(C(=O)N2CCN(c3ccc(OCCCN4CCCCC4)cc3)C(=O)C2)cc1)N1CCC1` has a logD [1] of -0.95.

In the case of `CS(=O)(=O)c1cccc(C(=O)N2CCN(c3ccc(OC4CCN(C5CCCC5)CC4)cc3)C(=O)C2)c1`, the logD [1] is reported as -0.41.

For `O=C(c1cc(F)cc(F)c1)N1CCN(c2ccc(OC3CCN(C4CCCC4)CC3)cc2)C(=O)C1`, the logD [1] was 1.03.

With `O=C(c1ccc(F)cc1F)N1CCN(c2ccc(OC3CCN(C4CCCC4)CC3)cc2)C(=O)C1` the logD [1] was 0.96.

For `CC(C)N1CCC(Oc2ccc(N3CCN(C(=O)c4ccc(F)cc4F)CC3=O)cc2)CC1`, the logD [1] was -0.05.

In the case of `C[C@H]1CCCN1CCCOc1ccc(N2CCN(C(=O)c3cc(F)cc(F)c3)CC2=O)cc1`, the logD [1] is reported as 0.09.

In the case of `O=C(c1cc(F)cc(F)c1)N1CCN(c2ccc(OCCCN3CCCC3)cc2)C(=O)C1`, the logD [1] is reported as -0.38.

`C[C@@H]1CCCN1CCCOc1ccc(N2CCN(C(=O)c3ccc(F)cc3)CC2=O)cc1` gave a logD [1] of -0.13.

In the case of `O=C(c1ccc(F)cc1F)N1CCN(c2ccc(OCCCN3CCCCC3)cc2)C(=O)C1`, the logD [1] is reported as 0.1.

Molecule `CS(=O)(=O)c1ccc(C(=O)N2CCN(c3ccc(OC4CCN(C5CCC5)CC4)cc3)C(=O)C2)cc1.O=CO` has a Tmax [2] of 4 h, a Cmax [3] of 10 ng/mL and an AUC [4] of 67 ng·h/mL. It also gave a logD [1] of -0.38.

With `O=C(c1ccc(C(=O)N2CCN(c3ccc(OC4CCN(C5CCC5)CC4)cc3)C(=O)C2)cc1)N1CCC1.O=CO` the Kp at 5 min [5] was 0.1 and the logD [1] was -0.29.

With `N#Cc1ccc(C(=O)N2CCN(c3ccc(OCCCN4CCCCCC4)cc3)C(=O)C2)cc1` the logD [1] was -0.39.

With `O=C(c1ccc(F)cc1)N1CCN(c2ccc(OCCCN3CCCC3)cc2)C(=O)C1.O=CO` the Tmax [2] was 7 h, the Vd [6] was 2 L/kg and the Cmax [3] was 40 ng/mL. For the same molecule, the AUC [4] was 355 ng·h/mL, the AUC [7] was 536 ng·h/mL and the half-life [8] was 1.3 h. It also gave a Tmax [9] of 4.8 min, a clearance [10] of 31 mL/min/kg and a logD [1] of 0.14. It also gave a Cmax [11] of 342 ng/mL.

With `CC(C)N1CCC(Oc2ccc(N3CCN(C(=O)c4cc(F)cc(F)c4)CC3=O)cc2)CC1` the logD [1] was 0.06.

With `N#Cc1ccc(C(=O)N2CCN(c3ccc(OCCCN4CCCCC4)cc3)C(=O)C2)cc1` the logD [1] was -0.38.

Work on `Cc1ccc(C(=O)N2CCN(c3ccc(OCCCN4CCCCC4)cc3)C(=O)C2)cc1` yielded a logD [1] of 0.48.

`CC(C)(C)C(=O)N1CCN(c2ccc(OCCCN3CCCCC3)cc2)C(=O)C1.Cl` gave a Kp at 5 min [5] of 0.1 and a logD [1] of -0.02.

Molecule `Cl.O=C(c1ccc(F)cc1)N1CCN(c2ccc(OC3CCN(C4CCC4)CC3)cc2)C(=O)C1` has a Vd [6] of 2.5 L/kg, an AUC [12] of 760 ng·h/mL and a Tmax [13] of 2 h. It also gave a Cmax [14] of 91 ng/mL, an AUC [7] of 837 ng·h/mL and a half-life [8] of 2 h. The bioavailability [15] was 35%, the Tmax [9] was 4.8 min and the clearance [10] was 18 mL/min/kg. It also gave a logD [1] of 0.9 and a Cmax [11] of 337 ng/mL.

`O=C(c1ccccc1)N1CCN(c2ccc(OC3CCN(C4CCC4)CC3)cc2)C(=O)C1` showed a logD [1] of 0.73.

With `Cl.O=C(c1ccc(Cl)cc1)N1CCN(c2ccc(OC3CCN(C4CCC4)CC3)cc2)C(=O)C1` the Kp at 5 min [5] was 0.4 and the logD [1] was 1.51.

`Cc1ccc(C(=O)N2CCN(c3ccc(OC4CCN(C5CCC5)CC4)cc3)C(=O)C2)cc1` gave a logD [1] of 1.3.

Molecule `O=C(c1ccccc1)N1CCN(c2ccc(OCCCN3CCCCC3)cc2)C(=O)C1` has a logD [1] of -0.09.
